In brackets after ≈: the same amount, converted by molar mass. Activity calls are given as the source filed them. The rule behind the calls is not given here.
Experiments:
Assay type in all cases: functional
[1] = system: Mus musculus; assay: Analgesic activity in Albino mouse assessed as protection against acetic acid-induced writhing at 10 mg/kg, ip within 30 mins; conditions: route intraperitoneal
Summary of the method: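 Mice (20–25 g, either sex) starved 16 h, six per group, given 10 mg/kg i.p.; vehicle control received 1% DMSO at 0.5 ml/100 g. After 1 h, 0.1 ml of 3% acetic acid was given. Writhes were counted over 30 min, and the group mean was expressed as % inhibition versus control. Student's t-test was used.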

[2] = system: Rattus norvegicus; assay: Antiinflammatory activity in Albino rat assessed as protection against carrageenan-induced hind paw oedema at 10 mg/kg, po after 3 hrs
Summary of the method: (§1)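 Rats (150–250 g, either sex) were fasted 18 h and grouped in sixes. Compounds or standards were given orally as a suspension in 5% DMSO. After 1 h, 0.1 ml of 1% carrageenin was injected subplantar into the right hind paw. Paw volume was read by mercury plethysmometer at once and at 3 h. % protection = 100(1−Vt/Vc) versus vehicle.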

[3] = system: Rattus norvegicus; assay: Antiinflammatory activity in Albino rat assessed as protection against carrageenan-induced hind paw oedema at 20 mg/kg, po after 3 hrs; summary of the method: as §1
[4] = system: Rattus norvegicus; assay: Antiinflammatory activity in Albino rat assessed as protection against carrageenan-induced hind paw oedema at 40 mg/kg, po after 3 hrs; summary of the method: as §1
[5] = Antioxidant activity assessed as nitric oxide radical scavenging activity at 5 ug/ml after 150 mins
Summary of the method: (§2)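 Sodium nitroprusside (10 mmol) in PBS at physiological pH was incubated with sample at 25 °C for 150 min in a 3 ml reaction. Aliquots taken every 30 min were mixed 1:1 with Griess reagent (1% sulphanilamide, 0.1% naphthylethylenediamine in 2% H3PO4), and absorbance was read at 546 nm. Runs were done in triplicate, and % scavenging was calculated against the blank.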

[6] = Antioxidant activity assessed as nitric oxide radical scavenging activity at 10 ug/ml after 150 mins; summary of the method: as §2
[7] = Antioxidant activity assessed as nitric oxide radical scavenging activity at 15 ug/ml after 150 mins; summary of the method: as §2
[8] = Antioxidant activity assessed as nitric oxide radical scavenging activity at 20 ug/ml after 150 mins; summary of the method: as §2
[9] = Antioxidant activity assessed as nitric oxide radical scavenging activity at 25 ug/ml after 150 mins; summary of the method: as §2
[10] = Antioxidant activity assessed as nitric oxide radical scavenging activity at 30 ug/ml after 150 mins; summary of the method: as §2
[11] = Antioxidant activity assessed as nitric oxide radical scavenging activity at 35 ug/ml after 150 mins; summary of the method: as §2
[12] = Inhibition of nitric oxide radical scavenging activity; summary of the method: as §2

| IC50 [12] [µg/mL] | Compound | Activity [1] [%] | Activity [2] [%] | Activity [3] [%] | Activity [4] [%] | Activity [5] | Activity [6] | Activity [7] | Activity [8] | Activity [9] | Activity [10] | Activity [11] | Activity [12] |
| --- | --- | --- | --- | --- | --- | --- | --- | --- | --- | --- | --- | --- | --- |
|  | COC(=O)c1c(Nc2ccc(C)cc2)sc(C(=O)c2ccc(OC)cc2)c1C | 45 | 50 | 63 | 70 | inactive | inactive | inactive | inactive | inactive | inactive | inactive | inactive |
|  | COC(=O)c1c(Nc2ccccc2)sc(/C(=N/O)c2ccc(C)cc2)c1C |  | 13 | 21 | 30 |  |  |  |  |  |  |  |  |
|  | COC(=O)c1c(Nc2ccc(C)cc2)sc(/C(=N/O)c2ccc(OC)cc2)c1C |  | 22 | 27 | 30 |  |  |  |  |  |  |  |  |
| 72.21 (≈ 175 µM) | COC(=O)c1c(Nc2ccc(OC)cc2)sc(C(=O)c2ccc(OC)cc2)c1C | 40 | 71 | 72 | 76 | 4.29% | 5.9% | 7.8% | 12% | 15.4% | 20.5% | 25.1% |  |
|  | COC(=O)c1c(Nc2ccccc2)sc(/C(=N/O)c2ccc(OC)cc2)c1C |  | 5 | 38 | 34 |  |  |  |  |  |  |  |  |
|  | Cc1ccc(C(=O)c2sc(Nc3ccc(F)cc3)c(C(=O)O)c2C)cc1 | 22 | 38 | 44 | 42 | inactive | inactive | inactive | inactive | inactive | inactive | inactive | inactive |
|  | COc1ccc(C(=O)c2sc(Nc3ccc(Cl)cc3)c(C(=O)O)c2C)cc1 | 30 | 49 | 49 | 43 | inactive | inactive | inactive | inactive | inactive | inactive | inactive | inactive |
|  | COc1ccc(C(=O)c2sc(Nc3ccc(C)cc3)c(C(=O)O)c2C)cc1 | 26 | 56 | 63 | 62 | inactive | inactive | inactive | inactive | inactive | inactive | inactive | inactive |
|  | COC(=O)c1c(Nc2ccc(Cl)cc2)sc(/C(=N\O)c2ccc(C)cc2)c1C |  | 13 | 29 | 42 |  |  |  |  |  |  |  |  |
|  | COC(=O)c1c(Nc2ccc(Cl)cc2)sc(/C(=N/O)c2ccc(OC)cc2)c1C |  | 3 | 12 | 30 |  |  |  |  |  |  |  |  |
|  | COC(=O)c1c(Nc2ccc(Cl)cc2)sc(C(=O)c2ccc(OC)cc2)c1C | 60 | 42 | 40 | 39 | inactive | inactive | inactive | inactive | inactive | inactive | inactive | inactive |
|  | COC(=O)c1c(Nc2ccc(F)cc2)sc(/C(=N/O)c2ccc(OC)cc2)c1C |  | 20 | 25 | 30 |  |  |  |  |  |  |  |  |
|  | CC(C)Cc1ccc(C(C)C(=O)O)cc1 (configuration not stated) [IBUPROFEN] | 60 |  | 33 |  |  |  |  |  |  |  |  |  |

Reference: ChEMBL document CHEMBL1147872, “Syntheses of new tetrasubstituted thiophenes as novel anti-inflammatory agents” (Eur J Med Chem, 2007)
